Measured values from ChEMBL document CHEMBL1649560, “Beta-lactamase-mediated beta-lactam resistance in Campylobacter species: prevalence of Cj0299 (bla OXA-61) and evidence for a novel beta-Lactamase in C. jejuni” (2009).
≈ marks a conversion by molar mass, not a printed value.

Columns and labels:
Type in all cases: functional
Campylobacter jejuni [1] = experiment: Antibacterial activity against bla gene-negative and nitrocefin reaction-negative beta-lactamase harboring Campylobacter jejuni isolate P1962 by NCCLS agar doubling dilution method in presence of Tazobactam
Summary of the method: (§1)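 MICs of β-lactams by agar doubling dilution following the NCCLS (CLSI) Campylobacter Working Group procedure, with C. jejuni NCTC 11168 and C. coli NCTC 11366 as controls. Isolates were from UK poultry flocks. β-Lactamase status was set by Cj0299 PCR (281-bp amplimer) and by a nitrocefin colour change of sonicated lysate within 5 min, or within 30 min on repeat.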

Campylobacter jejuni [2] = experiment: Antibacterial activity against bla gene-positive and nitrocefin reaction-positive beta-lactamase harboring Campylobacter jejuni isolate P1730 by NCCLS agar doubling dilution method in presence of Tazobactam
Summary of the method: (§2)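 MICs by agar doubling dilution per the NCCLS (now CLSI) Campylobacter Working Group method. Isolates came from UK chicken flocks (feces, ceca or farm environment), 2000–2006. C. jejuni NCTC 11168 and C. coli NCTC 11366 served as control strains. The ampicillin resistance cutoff was 8 μg/ml; BSAC/CLSI Enterobacteriaceae guidelines were used for other agents.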

Campylobacter coli [3] = experiment: Antibacterial activity against Campylobacter coli by NCCLS agar doubling dilution method
Summary of the method: (§3)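 MICs by agar doubling dilution following the NCCLS (CLSI) Campylobacter Working Group procedure, applied to ampicillin- and amoxicillin-resistant isolates from UK chicken flocks (2000–2006). C. jejuni NCTC 11168 and C. coli NCTC 11366 served as control strains. Resistance was called at an ampicillin cutoff of 8 μg/ml. Other agents were judged against Enterobacteriaceae guidelines (BSAC, CLSI).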

Campylobacter jejuni [4] = experiment: Antibacterial activity against bla gene-positive and nitrocefin reaction-positive beta-lactamase harboring Campylobacter jejuni isolate P790 by NCCLS agar doubling dilution method in presence of Tazobactam; summary of the method: as §2
Campylobacter jejuni [5] = experiment: Antibacterial activity against bla gene-positive and nitrocefin reaction-negative beta-lactamase harboring Campylobacter jejuni isolate P1699 by NCCLS agar doubling dilution method in presence of Tazobactam; summary of the method: as §1
Campylobacter jejuni [6] = experiment: Antibacterial activity against bla gene-positive and nitrocefin reaction-negative beta-lactamase harboring Campylobacter jejuni isolate NCTC 11168 by NCCLS agar doubling dilution method in presence of Tazobactam; summary of the method: as §1
Campylobacter jejuni [7] = experiment: Antibacterial activity against bla gene-positive and nitrocefin reaction-positive beta-lactamase harboring Campylobacter jejuni isolate P285 by NCCLS agar doubling dilution method in presence of Tazobactam; summary of the method: as §2
Campylobacter jejuni [8] = experiment: Antibacterial activity against Campylobacter jejuni isolate P338 harboring blaOXA-61::cat gene by NCCLS agar doubling dilution method in presence of Tazobactam
Summary of the method: (§4)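 Agar doubling dilution MICs (NCCLS/CLSI Campylobacter Working Group method) against Cj0299-inactivated mutants. Mutants were made by transforming the C. jejuni isolate with pCI and selecting on Mueller-Hinton agar with 10 μg/ml chloramphenicol for 3–5 days. Chromosomal insertion was confirmed by PCR with Cj0299 and cat primers.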

Campylobacter jejuni [9] = experiment: Antibacterial activity against bla gene-positive and nitrocefin reaction-negative beta-lactamase harboring Campylobacter jejuni isolate P1698 by NCCLS agar doubling dilution method in presence of Tazobactam; summary of the method: as §1
Campylobacter coli [10] = experiment: Antibacterial activity against bla gene-positive and nitrocefin reaction-positive beta-lactamase harboring Campylobacter coli isolate P321 by NCCLS agar doubling dilution method in presence of Tazobactam; summary of the method: as §1
Campylobacter jejuni [11] = experiment: Antibacterial activity against bla gene-negative and nitrocefin reaction-negative beta-lactamase harboring Campylobacter jejuni isolate P835 by NCCLS agar doubling dilution method in presence of Tazobactam; summary of the method: as §1
Campylobacter jejuni [12] = experiment: Antibacterial activity against Campylobacter jejuni isolate P1093 harboring blaOXA-61::cat gene by NCCLS agar doubling dilution method in presence of Tazobactam; summary of the method: as §4
Campylobacter jejuni [13] = experiment: Antibacterial activity against bla gene-positive and nitrocefin reaction-positive beta-lactamase harboring Campylobacter jejuni isolate P1650 by NCCLS agar doubling dilution method in presence of Tazobactam; summary of the method: as §2
Campylobacter jejuni [14] = experiment: Antibacterial activity against bla gene-negative and nitrocefin reaction-positive beta-lactamase harboring Campylobacter jejuni isolate P843 by NCCLS agar doubling dilution method in presence of Tazobactam; summary of the method: as §1
Campylobacter coli [15] = experiment: Antibacterial activity against bla gene-positive and nitrocefin reaction-positive beta-lactamase harboring Campylobacter coli isolate P1826 by NCCLS agar doubling dilution method in presence of Tazobactam; summary of the method: as §1
Campylobacter jejuni [16] = experiment: Antibacterial activity against bla gene-positive and nitrocefin reaction-positive beta-lactamase harboring Campylobacter jejuni isolate P316 by NCCLS agar doubling dilution method in presence of Tazobactam; summary of the method: as §2
Campylobacter jejuni [17] = experiment: Antibacterial activity against bla gene-negative and nitrocefin reaction-positive beta-lactamase harboring Campylobacter jejuni isolate P854 by NCCLS agar doubling dilution method in presence of Tazobactam; summary of the method: as §1
Campylobacter jejuni [18] = experiment: Antibacterial activity against bla gene-positive and nitrocefin reaction-positive beta-lactamase harboring Campylobacter jejuni isolate P286 by NCCLS agar doubling dilution method in presence of Tazobactam; summary of the method: as §2
Campylobacter jejuni [19] = experiment: Antibacterial activity against bla gene-positive and nitrocefin reaction-positive beta-lactamase harboring Campylobacter jejuni isolate P1093 by NCCLS agar doubling dilution method in presence of Tazobactam; summary of the method: as §1
Campylobacter coli [20] = experiment: Antibacterial activity against bla-positive and beta-lactamase-weakly positive Campylobacter coli isolate P1627 by NCCLS agar doubling dilution method in presence of Tazobactam; summary of the method: as §2
Campylobacter coli [21] = experiment: Antibacterial activity against Campylobacter coli by NCCLS agar doubling dilution method in presence of Tazobactam; summary of the method: as §1
Campylobacter jejuni [22] = experiment: Antibacterial activity against Campylobacter jejuni by NCCLS agar doubling dilution method; summary of the method: as §3
Campylobacter jejuni [23] = experiment: Antibacterial activity against Campylobacter jejuni isolate P270 harboring blaOXA-61::cat gene by NCCLS agar doubling dilution method in presence of Tazobactam
Campylobacter jejuni [24] = experiment: Antibacterial activity against Campylobacter jejuni by NCCLS agar doubling dilution method in presence of Tazobactam; summary of the method: as §1
Campylobacter jejuni [25] = experiment: Antibacterial activity against bla gene-positive and nitrocefin reaction-positive beta-lactamase harboring Campylobacter jejuni isolate P1618 by NCCLS agar doubling dilution method in presence of Tazobactam; summary of the method: as §1
Campylobacter jejuni [26] = experiment: Antibacterial activity against bla gene-negative and nitrocefin reaction-negative beta-lactamase harboring Campylobacter jejuni isolate P850 by NCCLS agar doubling dilution method in presence of Tazobactam; summary of the method: as §1
Campylobacter jejuni [27] = experiment: Antibacterial activity against bla gene-positive and nitrocefin reaction-positive beta-lactamase harboring Campylobacter jejuni isolate P338 by NCCLS agar doubling dilution method in presence of Tazobactam; summary of the method: as §2

SMILES: C[C@]1(Cn2ccnn2)[C@H](C(=O)O)N2C(=O)C[C@H]2S1(=O)=O [TAZOBACTAM]
- MIC (Campylobacter jejuni [1]): > 16 µg/mL
- MIC (Campylobacter jejuni [2]): 16 µg/mL
- MIC (Campylobacter coli [3]): 16 µg/mL (≈ 53.3 µM)
- MIC50 (Campylobacter coli [3]): 16 µg/mL (≈ 53.3 µM)
- MIC90 (Campylobacter coli [3]): 32 µg/mL (≈ 107 µM)
- MIC (Campylobacter jejuni [4]): > 16 µg/mL
- MIC (Campylobacter jejuni [5]): < 8 µg/mL
- MIC (Campylobacter jejuni [6]): 16 µg/mL
- MIC (Campylobacter jejuni [7]): > 16 µg/mL
- MIC (Campylobacter jejuni [8]): 8 µg/mL
- MIC (Campylobacter jejuni [9]): 16 µg/mL
- MIC (Campylobacter coli [10]): > 16 µg/mL
- MIC (Campylobacter jejuni [11]): > 16 µg/mL
- MIC (Campylobacter jejuni [12]): 32 µg/mL
- MIC (Campylobacter jejuni [13]): 32 µg/mL
- MIC (Campylobacter jejuni [14]): > 16 µg/mL
- MIC (Campylobacter coli [15]): 16 µg/mL
- MIC (Campylobacter jejuni [16]): > 16 µg/mL
- MIC (Campylobacter jejuni [17]): > 8 µg/mL
- MIC (Campylobacter jejuni [18]): > 16 µg/mL
- MIC (Campylobacter jejuni [19]): 256 µg/mL
- MIC (Campylobacter coli [20]): 16 µg/mL
- MIC50 (Campylobacter coli [21]): 16 µg/mL
- MIC90 (Campylobacter coli [21]): 32 µg/mL
- MIC50 (Campylobacter jejuni [22]): 16 µg/mL (≈ 53.3 µM)
- MIC90 (Campylobacter jejuni [22]): 32 µg/mL (≈ 107 µM)
- MIC (Campylobacter jejuni [23]): 4 µg/mL
- MIC50 (Campylobacter jejuni [24]): 16 µg/mL
- MIC90 (Campylobacter jejuni [24]): 32 µg/mL
- MIC (range minimum) (Campylobacter jejuni [24]): 1 µg/mL
- MIC (Campylobacter jejuni [25]): 32 µg/mL
- MIC (Campylobacter jejuni [26]): > 8 µg/mL
- MIC (Campylobacter jejuni [27]): > 16 µg/mL
